The list is not random: actives were taken first. Their share in the collection is about 4.6%.
GPR7 antag – blocks human GPR7 receptor signaling | P48145 | inhibition, % at 4.4 µM | GPR7-expressing cells, fluorescence antagonist assay | actives 1.1% (n = 290,000); in the data active = inhibition above about 16%, passing the limit was not always enough;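 also: cells stimulated with the agonist NPW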
Target sequence (P48145 whole entry, looked up): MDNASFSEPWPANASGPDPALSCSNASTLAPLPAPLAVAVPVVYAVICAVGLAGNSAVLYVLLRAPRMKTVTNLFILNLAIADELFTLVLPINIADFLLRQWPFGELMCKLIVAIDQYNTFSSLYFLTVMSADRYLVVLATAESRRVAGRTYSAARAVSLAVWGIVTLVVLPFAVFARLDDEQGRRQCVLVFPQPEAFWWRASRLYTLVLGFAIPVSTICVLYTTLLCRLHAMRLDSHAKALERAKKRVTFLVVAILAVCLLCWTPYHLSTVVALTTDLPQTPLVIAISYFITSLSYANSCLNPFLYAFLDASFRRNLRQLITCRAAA
TAAR1 ag – human TAAR1 agonism; CHO RD-HGA16 TAAR1, Fluo-8 calcium fluorescence; vehicle wells 0%, saturating PEA agonist 100%; actives 0.99% (n = 360,000); activation, % at 3 µM; Q96RJ0;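 active = activation above the mean activation of all test compounds in the run plus 3 SD, cut at about 38% in these data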
Target sequence (Q96RJ0 whole entry, looked up): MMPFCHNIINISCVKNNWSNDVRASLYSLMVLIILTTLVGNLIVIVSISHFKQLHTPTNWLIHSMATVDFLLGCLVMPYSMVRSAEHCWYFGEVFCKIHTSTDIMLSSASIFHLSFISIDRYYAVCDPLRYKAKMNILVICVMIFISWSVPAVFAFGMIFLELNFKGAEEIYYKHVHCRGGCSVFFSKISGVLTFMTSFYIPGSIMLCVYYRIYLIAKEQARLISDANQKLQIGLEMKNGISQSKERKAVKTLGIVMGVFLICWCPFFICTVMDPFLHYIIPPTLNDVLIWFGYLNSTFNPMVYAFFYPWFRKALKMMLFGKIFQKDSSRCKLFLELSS
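Test system: RD-HGA16 (CHO) cells co-expressing Gα16 and hTAAR1; dosing: one-point dosing at 3 µM (nominal); timing: 17-24 h seeding, 75 min 37 °C dye, 30 min RT; signal: kinetic Fluo-8 calcium fluorescence; read-out basis: % activation relative to PEA EC100 response; controls: DMSO and PEA EC100; replicates: n 1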
TAAR1 antag – human TAAR1 antagonism; CHO RD-HGA16 TAAR1, Fluo-8 calcium fluorescence, antagonist; actives 1.5% (n = 360,000); inhibition, % at 3 µM; Q96RJ0;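 active = inhibition above a per-plate cutoff, the mean inhibition of test compounds on that plate plus 3 SD, cut at about 49% in these data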
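Assay system: CHO-derived RD-HGA16 cells stably expressing human TAAR1 plus Gα16. Timing: 140 s kinetic read after compound, 140 s after agonist. Technique: kinetic Fluo-8 calcium fluorescence measurement. Measure: % inhibition of agonist calcium response.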
OX1R antag-1 – blocks the human orexin 1 receptor. AID 485270. O43613. inhibition, % at 6.6 µM. actives 1.8% (n = 330,000). OX1R-expressing cells, FRET antagonist read-out; in the data active = inhibition mostly above about 38%, no sharp cut-off; inactive = mostly below about 40%
OX1R antag-2 – blocks the human orexin 1 receptor; O43613; CHO/OX1R cells, Fluo-8 calcium fluorescence, orexin A; inhibition, % at 5 µM; actives 0.43% (n = 330,000); AID 434989;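 active = inhibition above its plate's threshold, mean inhibition of all tested compounds on the plate plus 3 SD, cut at about 37% in these data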
CHO parental Ca – signal in parental CHO cells, OX1R antagonist counter-screen. parental CHO-K1, ATP-induced calcium, Fluo-8 fluorescence. inhibition, % at 5.6 µM. actives 0.63% (n = 330,000). AID 463079;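 active = inhibition above that plate's mean sample inhibition plus 3 SD, cut at about 26% in these data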
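test system = CHO parental line | reagent = ATP stimulus | measured by = intracellular calcium via Fluo-8 no-wash fluorescent dye | control set = ATP and no-ATP DMSO wells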
A number is an active result; . = inactive; / = no result given.

SMILES | GPR7 antag | TAAR1 ag | TAAR1 antag | OX1R antag-1 | OX1R antag-2 | CHO parental Ca
COc1cc(/C=N/NS(=O)(=O)c2ccc(C)c([N+](=O)[O-])c2)ccc1O | . | . | . | . | . | .
O=c1[nH]cnc2ncc(-c3ccc(O)cc3)nc12 | / | . | . | 60 | . | .
CCC(=O)NC(c1cc(Cl)c2ccccc2c1O)C1CC1 (centres undefined) | / | . | . | 62.9 | . | .
N#C/C(=C\c1ccc(O)c([N+](=O)[O-])c1)c1nc2ccccc2s1 | 20 | . | . | / | / | /
COc1cc2nc(CN3CCN(S(=O)(=O)c4ccccc4[N+](=O)[O-])CC3)[nH]c(=O)c2cc1OC | / | . | . | / | / | /
COc1ccc(-c2cc(NC(=O)Cc3c[nH]c4ccccc34)ccc2N(C)c2cccnc2)cc1F | / | . | . | / | / | /
CC1CCCN(S(=O)(=O)c2ccc(NC(=O)CN3CCN(C)CC3)cc2)C1 (centres undefined) | . | . | . | . | . | .
CCCc1nc2ccccc2c(C(=O)OCC(=O)Nc2cccc(S(=O)(=O)N3CCOCC3)c2)c1CC | . | . | 51.6 | . | . | .
N#Cc1ccccc1Sc1ccccc1N | . | / | / | . | . | .
NC1=C(c2ccccc2)C(=O)NC1=O | . | . | . | 39.9 | . | .
Cc1cccc(-c2nc(CSc3nc4c(c(=O)[nH]3)CCC4)c(C)o2)c1 | . | . | . | . | . | .
COc1ccc(-c2cc(C(=O)N3CCCCC3)c3ccccc3n2)cc1 | / | . | . | . | . | .
CC(C(=O)NC(C)(C)C)n1c(C(c2ccccc2)c2ccccc2)nc2ccccc21 (centres undefined) | / | . | . | / | / | /
CCc1cc2cccc(C)c2nc1SCC(=O)c1ccc(NC(C)=O)cc1 | . | . | . | 53 | . | .
Cc1c(C2(O)CCCCC2)[nH]c2cc(C(F)(F)F)ccc12 | / | . | . | 71 | 91 | 65
CCc1cc2cccc(C)c2nc1SCC(=O)NNC(=O)c1ccco1 | . | . | . | 70 | . | .
NC(=O)COC(=O)c1ccc2c(c1)S(=O)(=O)c1ccccc1C2=O | . | . | . | 64 | . | .
CN(Cc1cccc2cnccc12)C(=O)CCc1nnc(CCc2ccccc2)o1 | . | . | . | . | . | .
Cc1cccc(CN2CCc3c([nH]c4ccccc34)C2)c1 | . | . | . | . | . | .
N#C/C(=C/c1ccc(Sc2nc3ccccc3[nH]2)o1)c1ccccc1F | . | . | . | 52.5 | . | .
COc1ccccc1-c1cc(NC=O)c2ncc(-c3ccc(F)cc3)n2c1 | / | 52 | 51 | / | / | /
CN(C)c1ccc(C(C(=O)NCc2ccccc2)N(Cc2cccnc2)C(=O)c2snc(C(N)=O)c2N)cc1 (centres undefined) | . | . | 56.2 | / | / | /
CCOC(=O)CN1C(=O)C(C)(C)Oc2ccc(C(=O)Nc3ccccc3)cc21 | . | . | . | . | . | .
Cc1cccc(-c2nc(CSCC(=O)N3CCN(c4ccccn4)CC3)c(C)o2)c1 | . | . | . | 44.7 | . | .
CN(C)c1ccc(CNC23CC4CC(CC(C4)C2)C3)cc1 | . | / | / | / | / | /
SMILES | GPR7 antag | TAAR1 ag | TAAR1 antag | OX1R antag-1 | OX1R antag-2 | CHO parental Ca
O=C(/C=C/c1ccc(Cl)c([N+](=O)[O-])c1)Nc1cccc(NC(=O)c2ccco2)c1 | . | . | 69 | 58 | . | .
CN1C(=O)CON=C1c1cccc2ccccc12 | / | . | . | / | / | /
COc1ccc(-c2nnc(NC(=O)c3ccccc3[N+](=O)[O-])s2)c(OC)c1 | . | . | . | . | . | .
Cc1ccsc1-c1nc(CSCC(=O)N2CCN(c3ccccc3)CC2)c(C)o1 | . | . | . | 37.8 | . | .
N#C[C@H]1C2OC2c2ccccc2N1C(=O)c1ccccc1 (some centres undefined) | / | . | . | . | . | .
CN1CCN(C(=O)C2=C[C@H](c3ccc(C(F)(F)F)cc3)C[C@H](OCc3ccc(CO)cc3)O2)CC1 | . | . | . | . | . | .
C=C(CN(C)C)C(=O)c1ccc(OC2OC(COC(C)=O)C(OC(C)=O)C(OC(C)=O)C2OC(C)=O)cc1 (centres undefined) | / | . | 60 | / | / | /
Cc1nc2ccc(NC(=O)c3ccc(Cl)s3)cc2s1 | . | . | . | 48 | . | 33
CC(C1CC2CCC1C2)N1CC(O)=C(c2nc3ccccc3[nH]2)C1=N (centres undefined) | 20.9 | . | . | . | . | .
Cc1onc(-c2ccccc2)c1C(=O)N/N=C/c1c(F)cccc1Cl | . | . | . | . | . | .
CC(OC(=O)c1ccc2c(c1)S(=O)(=O)c1ccccc1C2=O)C(N)=O (centres undefined) | . | . | . | 71 | . | .
N#CCCN(C(=O)CSc1ncccn1)c1ccc2c(c1)OCCO2 | / | . | . | . | . | .
CCS(=O)(=O)Nc1cccc(-c2ccc3nnc(-c4cccnc4)n3n2)c1 | . | . | . | 35 | . | .
O=C(C[C@H]1C/C=C\CC[C@H](Cc2ccc(F)cc2)C(=O)O[C@H](c2ccccc2)CNC1=O)N[C@H](CO)Cc1ccccc1 | / | . | 55 | . | . | .
CC(=O)Nc1ccc(NC(=O)CSc2nnc3ccc(-c4cccnc4)nn23)cc1 | / | . | . | 50 | . | .
COc1ccc(N2CCN(C(=O)c3ccc4ccccc4n3)CC2)cc1 | . | . | . | . | . | .
CCN(CC)CCn1c(=S)[nH]c2cc(C(=O)NCCc3ccc(OC)c(OC)c3)ccc2c1=O | / | . | . | / | / | /
O=C(NCc1ccccc1)C(c1ccc(-c2ccccc2)cc1)N1CCN(C(=O)C2CCCO2)CC1 (centres undefined) | / | . | . | / | / | /
COc1cc(C(C)=O)ccc1OCC(O)CN1CCN(S(=O)(=O)c2ccccc2)CC1 (centres undefined) | . | . | . | . | . | .
CCc1cccc(CC)c1NC(=O)COC(=O)c1ccc2c(c1)S(=O)(=O)c1ccccc1C2=O | . | . | . | . | . | .
O=C(Nc1cccc(-c2nnc(-c3ccco3)o2)c1)c1ccccc1 | . | . | . | . | . | .
CCOC(=O)C1=C(C(=O)OCC)C2N(Cc3ccc(Br)cc3)c3ccccc3[C@@]23C[C@@H](C(=O)OC)N(S(=O)(=O)c2ccc(OC)cc2)C3=N1 (some centres undefined) | / | . | . | / | / | /
O=C(/C=C/c1ccc(Cl)c([N+](=O)[O-])c1)Nc1cccnc1 | . | . | . | 54 | . | .
O=C(NCCN1C(=O)S/C(=C\c2ccc(Cl)c(Cl)c2)C1=O)c1cnccn1 | . | . | . | . | . | .
O=C(NC1CCCCC1)c1cccnc1C(=O)O | . | . | . | . | . | .
COc1ccc(NC(=O)CSc2nc3sc(C)cc3c(=O)n2C)cc1 | . | . | . | . | . | .
CCc1nc2ccc(C(=O)Nc3cccc(OCC(=O)N(C)C)c3)cn2c1N(C)Cc1ccc(OC)cc1 | / | . | 54 | / | / | /
CCc1cc2c(COC(=O)CCNS(=O)(=O)c3cccc(C(F)(F)F)c3)cc(=O)oc2cc1O | / | . | 53.4 | . | . | .
CCCCC(=O)Nc1cc(OC)c(NC(=S)Nc2ccc(OC)cc2)cc1OC | / | . | . | / | / | /
Oc1ccccc1CNc1ccc(Br)cn1 | 68.5 | . | 70.8 | . | . | .

Assay outcomes: PubChem, The Scripps Research Institute Molecular Screening Center
